Source: ChEMBL document CHEMBL1124798, “Design of peptidomimetic delta opioid receptor antagonists using the message-address concept” (J Med Chem, 1990)

Experiments:
[1] = biological target: Delta-type opioid receptor (Mus musculus) (UniProt P32300); test: Opioid receptor delta 1 antagonistic activity was measured by the displacement of DADLE in the mouse vas deferens at tha concentration of 200 nM; type: functional
Procedure, shortened: (§1)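 Mouse vas deferens. Antagonist (nM, as stated on line) incubated with the preparation 15 min before testing. δ agonist [D-Ala2,D-Leu5]enkephalin.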

[2] = biological target: Kappa-type opioid receptor (Cavia porcellus) (UniProt P41144); test: Opioid receptor kappa 1 antagonistic activity was measured by the displacement of ethylketazocine in the guinea pig ileum at a concentration of 200 nM; type: functional, tissue-based
Chain of Kappa-type opioid receptor (Cavia porcellus) (P41144 whole entry): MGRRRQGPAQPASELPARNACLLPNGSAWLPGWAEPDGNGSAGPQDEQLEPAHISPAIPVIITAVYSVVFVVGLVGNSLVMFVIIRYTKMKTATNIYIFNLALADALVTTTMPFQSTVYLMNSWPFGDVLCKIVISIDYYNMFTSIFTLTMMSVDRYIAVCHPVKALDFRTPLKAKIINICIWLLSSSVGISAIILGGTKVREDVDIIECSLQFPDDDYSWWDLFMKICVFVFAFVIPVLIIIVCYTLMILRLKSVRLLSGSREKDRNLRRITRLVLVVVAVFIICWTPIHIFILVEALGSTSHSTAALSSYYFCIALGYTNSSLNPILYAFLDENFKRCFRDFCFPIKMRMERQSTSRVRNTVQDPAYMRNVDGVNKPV
Procedure, shortened: (§2)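 Guinea pig ileum. Antagonist (nM, as stated on line) incubated 15 min before testing. Agonists: morphine (μ) and ethylketazocine (κ).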

[3] = biological target: Delta-type opioid receptor (Mus musculus) (UniProt P32300); test: Antagonist potency was determined as the ratio of [antagonist] to (IC50 ratio-1) for opioid receptor delta 1; type: functional
Procedure, shortened: (§3)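 Ke (nM) = [antagonist]/(IC50 ratio − 1). IC50 ratio is agonist IC50 with antagonist over the control IC50 in the same preparation. Antagonist preincubated 15 min. Agonists: DADLE in mouse vas deferens (δ); morphine (μ) and ethylketazocine (κ) in guinea pig ileum. n ≥ 3.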

[4] = biological target: Mu-type opioid receptor (Cavia porcellus) (UniProt P97266); test: Opioid receptor mu antagonistic activity was measured by the displacement of morphine in the guinea pig ileum at a concentration of 200 nM; type: functional, tissue-based; procedure, shortened: as §2
Chain of Mu-type opioid receptor (Cavia porcellus) (P97266 whole entry): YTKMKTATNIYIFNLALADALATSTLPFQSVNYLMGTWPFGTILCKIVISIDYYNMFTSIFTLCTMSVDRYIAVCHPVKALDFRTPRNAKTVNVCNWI

[5] = biological target: Mu-type opioid receptor (Cavia porcellus) (UniProt P97266); test: Antagonist potency was determined as the ratio of [antagonist] to (IC50 ratio-1) for Opioid receptor mu 1; type: functional; procedure, shortened: as §3
[6] = biological target: Kappa-type opioid receptor (Cavia porcellus) (UniProt P41144); test: Opioid receptor kappa antagonistic activity was measured by the displacement of ethylketazocine in the guinea pig ileum at a concentration of 200 nM; type: functional, tissue-based; procedure, shortened: as §2
[7] = biological target: Kappa-type opioid receptor (Cavia porcellus) (UniProt P41144); test: Antagonist potency was determined as the ratio of [antagonist] to (IC50 ratio-1) for Opioid receptor kappa 1; type: functional; procedure, shortened: as §3
[8] = biological target: Mu-type opioid receptor (Cavia porcellus) (UniProt P97266); test: Opioid receptor mu 1 antagonistic activity was measured by the displacement of morphine in the guinea pig ileum at a concentration of 200 nM; type: functional, tissue-based; procedure, shortened: as §2
[9] = biological target: Delta-type opioid receptor (Mus musculus) (UniProt P32300); test: Opioid receptor delta antagonistic activity was measured by the displacement of DADLE in the mouse vas deferens at tha concentration of 200 nM; type: functional; procedure, shortened: as §1
[10] = biological target: Opioid receptors; delta & kappa (Homo sapiens) (UniProt P41145+P41143); test: Selectivity ratio was determined from Ke value of Opioid receptor kappa 1 and Opioid receptor delta 1; type: protein assay; settings: Cavia porcellus
Chain of Opioid receptors; delta & kappa (Homo sapiens) (P41143 whole entry, looked up): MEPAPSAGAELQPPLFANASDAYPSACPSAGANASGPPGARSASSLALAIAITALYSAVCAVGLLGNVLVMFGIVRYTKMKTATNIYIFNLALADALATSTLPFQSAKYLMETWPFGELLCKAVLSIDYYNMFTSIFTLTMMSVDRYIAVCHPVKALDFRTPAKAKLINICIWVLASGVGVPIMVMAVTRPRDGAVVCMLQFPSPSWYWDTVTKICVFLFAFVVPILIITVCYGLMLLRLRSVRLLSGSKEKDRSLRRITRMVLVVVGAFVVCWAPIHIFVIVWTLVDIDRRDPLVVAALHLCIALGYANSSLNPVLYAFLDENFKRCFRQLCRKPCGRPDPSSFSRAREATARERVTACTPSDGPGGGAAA
Chain of Opioid receptors; delta & kappa (Homo sapiens) (P41145 whole entry, looked up): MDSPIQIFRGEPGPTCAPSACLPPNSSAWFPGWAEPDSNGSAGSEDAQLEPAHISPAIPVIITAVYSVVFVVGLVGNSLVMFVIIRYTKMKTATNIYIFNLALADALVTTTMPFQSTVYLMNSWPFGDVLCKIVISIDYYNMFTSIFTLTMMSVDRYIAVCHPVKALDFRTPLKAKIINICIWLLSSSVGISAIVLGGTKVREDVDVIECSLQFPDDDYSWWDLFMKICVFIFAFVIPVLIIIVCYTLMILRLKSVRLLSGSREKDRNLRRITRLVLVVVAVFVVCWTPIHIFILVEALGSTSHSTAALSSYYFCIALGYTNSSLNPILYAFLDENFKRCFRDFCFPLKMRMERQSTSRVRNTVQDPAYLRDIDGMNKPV
Procedure, shortened: (§4)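 Ratios of Ke values, μ/δ or κ/δ. Each Ke = [antagonist]/(IC50 ratio − 1). δ from DADLE in mouse vas deferens; μ (morphine) and κ (ethylketazocine) in guinea pig ileum. 15 min antagonist preincubation, n ≥ 3.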

[11] = biological target: Opioid receptors; mu & delta (Homo sapiens) (UniProt P41143+P35372); test: Selectivity ratio was determined from Ke value of Opioid receptor mu 1 and Opioid receptor delta 1; type: protein assay; settings: Cavia porcellus; procedure, shortened: as §4
Chain of Opioid receptors; mu & delta (Homo sapiens) (P35372 whole entry, looked up): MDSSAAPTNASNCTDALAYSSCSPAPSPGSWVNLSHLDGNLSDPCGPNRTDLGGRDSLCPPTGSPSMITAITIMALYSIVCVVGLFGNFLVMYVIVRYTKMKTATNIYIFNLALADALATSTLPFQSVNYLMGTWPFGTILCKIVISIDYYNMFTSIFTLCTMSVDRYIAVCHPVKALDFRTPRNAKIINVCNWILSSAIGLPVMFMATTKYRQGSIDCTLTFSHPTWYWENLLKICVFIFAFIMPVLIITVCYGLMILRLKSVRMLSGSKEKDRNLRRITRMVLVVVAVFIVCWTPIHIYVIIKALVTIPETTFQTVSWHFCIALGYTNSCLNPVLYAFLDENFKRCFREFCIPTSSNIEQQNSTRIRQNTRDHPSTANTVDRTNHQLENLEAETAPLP
Chain of Opioid receptors; mu & delta (Homo sapiens) (P41143 whole entry, looked up): as the sequence (P41143 whole entry, looked up) above

Mu-type opioid receptor [12] = biological target: T1, Mu-type opioid receptor (Cavia porcellus, UniProt P97266); test: Binding affinity was measured by the displacement of [3H]- DAMGO in guinea pig brain membrane of Opioid receptor mu 1; type: cell membranes
T1 sequence (P97266 whole entry): as the sequence (P97266 whole entry) above
Procedure, shortened: (§5)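 Radioligand displacement from guinea pig brain membranes, modified Werling method. μ sites: [3H]DAMGO. δ sites: [3H]DADLE with 1 μM DAMGO. κ sites: [3H]ethylketazocine with 1 μM DAMGO.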

[13] = biological target: T2, Kappa-type opioid receptor (Cavia porcellus, UniProt P41144); test: Binding affinity was measured by the displacement of [3H]- EK in guinea pig brain membrane of Opioid receptor kappa 1; type: cell membranes; procedure, shortened: as §5
T2 sequence (P41144 whole entry): as the sequence (P41144 whole entry) above

[14] = biological target: T2, Kappa-type opioid receptor; test: Binding affinity was measured by the displacement of [3H]- EK in guinea pig brain membrane of opioid receptor kappa; type: cell membranes; procedure, shortened: as §5
Mu-type opioid receptor [15] = biological target: T1, Mu-type opioid receptor; test: Binding affinity was measured by the displacement of [3H]- DAMGO in guinea pig brain membrane of opioid receptor mu; type: cell membranes; procedure, shortened: as §5
[16] = biological target: Mu-type opioid receptor (Cavia porcellus) (UniProt P97266); settings: Ileum, 200 nM
[17] = biological target: Delta-type opioid receptor (Mus musculus) (UniProt P32300); test: Opioid receptor delta 1 antagonistic activity was measured by the displacement of DADLE in the mouse vas deferens at a concentration of 100 nM; type: functional; procedure, shortened: as §1
[18] = biological target: Kappa-type opioid receptor (Cavia porcellus) (UniProt P41144); test: Opioid receptor kappa 1 antagonistic activity was measured by the displacement of ethylketazocine in the guinea pig ileum at a concentration of 100 nM; type: functional, tissue-based; procedure, shortened: as §2
[19] = biological target: Kappa-type opioid receptor (Cavia porcellus) (UniProt P41144); test: Opioid receptor kappa antagonistic activity was measured by the displacement of ethylketazocine in the guinea pig ileum at a concentration of 100 nM; type: functional, tissue-based; procedure, shortened: as §2
[20] = biological target: Mu-type opioid receptor (Cavia porcellus) (UniProt P97266); test: Opioid receptor mu 1 antagonistic activity was measured by the displacement of morphine in the guinea pig ileum at a concentration of 100 nM; type: functional, tissue-based; procedure, shortened: as §2
[21] = biological target: Delta-type opioid receptor (Mus musculus) (UniProt P32300); test: Opioid receptor delta antagonistic activity was measured by the displacement of DADLE in the mouse vas deferens at a concentration of 100 nM; type: functional; procedure, shortened: as §1
[22] = biological target: Mu-type opioid receptor (Cavia porcellus) (UniProt P97266); test: Opioid receptor mu antagonistic activity was measured by the displacement of morphine in the guinea pig ileum at a concentration of 100 nM; type: functional, tissue-based; procedure, shortened: as §2

Chain of Delta-type opioid receptor (Mus musculus) (P32300 whole entry): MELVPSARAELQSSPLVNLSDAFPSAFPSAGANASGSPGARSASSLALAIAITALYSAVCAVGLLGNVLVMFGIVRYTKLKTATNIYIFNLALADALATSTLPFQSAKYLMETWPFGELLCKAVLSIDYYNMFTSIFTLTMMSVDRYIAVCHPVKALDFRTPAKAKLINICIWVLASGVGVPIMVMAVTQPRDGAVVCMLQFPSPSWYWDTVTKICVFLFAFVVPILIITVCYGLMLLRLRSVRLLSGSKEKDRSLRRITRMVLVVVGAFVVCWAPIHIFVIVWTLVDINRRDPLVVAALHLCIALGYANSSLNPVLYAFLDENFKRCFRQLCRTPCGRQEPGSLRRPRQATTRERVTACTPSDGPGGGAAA

Row | Structure (SMILES) | IC50 ratio [1] | IC50 ratio [2] | Ke [3] [nM] | Ke [5] [nM] | IC50 ratio [6] | Ke [7] [nM] | IC50 ratio [8] | IC50 ratio [9] | Selectivity ratio [10] | Selectivity ratio [11] | Ki (Mu-type opioid receptor [12]) [nM] | Ki [13] [nM] | Ki [14] [nM] | Ki (Mu-type opioid receptor [15]) [nM] | IC50 ratio [18] | IC50 ratio [19] | IC50 ratio [20] | IC50 ratio [22] | also measured
1 | O=[N+]([O-])c1ccc2[nH]c3c(c2c1)C[C@@]1(O)[C@H]2Cc4ccc(O)c5c4[C@@]1(CCN2CC1CC1)[C@H]3O5 | 2.4 | 1.2 | 146 | > 230 | 1.2 | > 870 | 1.9 | 2.4 | > 5.6 | > 1.6 |  |  |  |  |  |  |  |  | IC50 ratio [4]: 1.9
2 | Oc1ccc2c3c1O[C@H]1c4[nH]c5ccc(F)cc5c4C[C@@]4(O)[C@@H](C2)N(CC2CC2)CC[C@]314 | 104 | 6.3 | 1.9 | 49 | 6.3 | 38 | 5.1 | 104 | 19 | 25 | 1.7 | 15 | 15 | 1.7 |  |  |  |  | IC50 ratio [16]: 5.1
3 | Oc1ccc2c3c1O[C@H]1c4c(c5ccccc5n4-c4ccccc4)C[C@@]4(O)[C@@H](C2)N(CC2CC2)CC[C@]314 |  |  | 3.1 | > 149 |  | > 152 |  |  | > 49 | > 48 | 28 | 746 | 746 | 28 | 6.7 | 6.7 | 1.7 | 1.7 | IC50 ratio [17]: 33; IC50 ratio [21]: 33
4 | Cc1ccc2[nH]c3c(c2c1)C[C@@]1(O)[C@H]2Cc4ccc(O)c5c4[C@@]1(CCN2CC1CC1)[C@H]3O5 | 55.4 |  | 3.7 | > 167 |  | > 250 |  | 55.4 | > 68 | > 45 |  |  |  |  | 1.4 | 1.4 | 1.6 | 1.6 | 
5 | COc1ccc2[nH]c3c(c2c1)C[C@@]1(O)[C@H]2Cc4ccc(O)c5c4[C@@]1(CCN2CC1CC1)[C@H]3O5 | 53 |  | 3.8 | > 63 |  | 12 |  | 53 | 3.2 | > 16 |  |  |  |  | 9.2 | 9.2 | 2.6 | 2.6 | 
